Source: ChEMBL document CHEMBL1133019, “Synthesis, spectroscopy, and cytotoxicity of glycosylated acetogenin derivatives as promising molecules for cancer therapy” (J Med Chem, 2000)
Values joined by “and” are separate entries in the source; they are usually repeats but may differ in a detail not shown here. Equal values may be shown once.

Experiments:
[1] = system: L1210; assay: Cell Cycle inhibition against mouse lymphocytic leukemia cells (L1210) at 10 uM; assay type: functional
In short: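 L1210 cells cultured 24 h with compound, alongside a compound-free control flask; BrdU added after 15 min. Cells ethanol-permeabilized, stained with rat anti-BrdU then FITC goat secondary, counterstained with propidium iodide, analysed by flow cytometry. Percentage of cells in each cell-cycle phase calculated from histograms.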

[2] = Cytotoxic activity against human epidermoid carcinoma cells (KB); assay type: functional
In short: (§1)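 Adherent monolayers seeded 24 h before treatment; 3-fold serial dilutions added; 72 h at 37 °C, humidified 5% CO2. Cells formol-fixed, methylene blue stained, washed, dye released with 0.1 M HCl, absorbance at 620 nm. Proliferation as % of acetogenin-free control; EC50 (50% growth inhibition) read from dose-response curves.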

[3] = system: L1210; assay: Cytotoxic activity against mouse lymphocytic leukemia cells (L1210); assay type: functional, cell-based
In short: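 L1210 in RPMI 1640 with 10% FBS, 2 mM L-glutamine, penicillin/streptomycin; doubling time about 13 h. Exponentially growing cells (1 × 10^4/well) exposed 72 h at 37 °C to drug dilutions prepared from DMSO solutions in medium. Coulter counter cell counts, triplicates, as % of triplicate controls; IC50 from residual cells vs concentration on semilog scale.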

[4] = system: Vero; assay: Cytotoxic activity against african green monkey (Cercopithecus aethiops) kidney epithelial cells (VERO); assay type: functional, cell-based; settings: Chlorocebus sabaeus; in short: as §1

SMILES | inhibition at 10 µM [1] | EC50 [2] | EC50 ([3]; l1210) | EC50 ([3]; Mus musculus, L1210) | EC50 [4]
CCCCCC[C@H](O)CCC[C@H](OC[C@H]1O[C@@H](O)[C@H](O)[C@@H](O)[C@@H]1O)[C@H]1CC[C@H]([C@H]2CC[C@H]([C@H](O)CCCCCCCCCCCCC3C[C@H](C)OC3=O)O2)O1 (some centres not stated) | 54% | 9 nM | 10 nM and 80 nM | – | –
CCCCCC[C@@H](CCC[C@H](OC(C)=O)[C@H]1CC[C@H]([C@H]2CC[C@H]([C@@H](CCCCCCCCCCCCC3=C[C@H](C)OC3=O)OC(C)=O)O2)O1)OC[C@H]1O[C@@H](OC(C)=O)[C@H](OC(C)=O)[C@@H](OC(C)=O)[C@@H]1OC(C)=O | – | 0.96 nM | – | 300 nM | 20 nM
CCCCCC[C@H](O)CCC[C@H](OC[C@H]1O[C@@H](O)[C@H](O)[C@@H](O)[C@@H]1O)[C@H]1CC[C@H]([C@H]2CC[C@H]([C@@H](CCCCCCCCCCCCC3=C[C@H](C)OC3=O)OC[C@H]3O[C@@H](O)[C@H](O)[C@@H](O)[C@@H]3O)O2)O1 | – | 1050 nM | – | 10000 nM | 1050 nM
CCCCCC[C@H](O)CCC[C@H](OC[C@H]1O[C@@H](OCc2ccccc2)[C@H](OCc2ccccc2)[C@@H](OCc2ccccc2)[C@@H]1OCc1ccccc1)[C@H]1CC[C@H]([C@H]2CC[C@H]([C@H](O)CCCCCCCCCCCCC3=C[C@H](C)OC3=O)O2)O1 | – | – | – | 50 nM | –
CCCCCC[C@@H](CCC[C@H](OC(C)=O)[C@H]1CC[C@H]([C@H]2CC[C@H]([C@@H](CCCCCCCCCCCCC3=C[C@H](C)OC3=O)OC(C)=O)O2)O1)OC[C@H]1O[C@@H](O)[C@H](O)[C@@H](O)[C@@H]1O | – | 11 nM | – | 17 nM | 340 nM
CCCCCC[C@H](O)CCC[C@H](O)[C@H]1CC[C@H]([C@H]2CC[C@H]([C@@H](CCCCCCCCCCCCC3=C[C@H](C)OC3=O)OC[C@H]3O[C@H](OCc4ccccc4)[C@H](OCc4ccccc4)[C@@H](OCc4ccccc4)[C@@H]3OCc3ccccc3)O2)O1 | 65% | – | – | – | –
CCCCCC[C@H](O)CCC[C@H](O)[C@H]1CC[C@H]([C@H]2CC[C@H]([C@H](O)CCCCCCCCCCCCC3C[C@H](C)OC3=O)O2)O1 (some centres not stated) | – | 0.24 nM | – | < 0.25 nM | 16 nM
CCCCCC[C@H](O)CCC[C@H](O)[C@H]1CC[C@H]([C@H]2CC[C@H]([C@H](O)CCCCCCCCCCCCC3=C[C@H](C)OC3=O)O2)O1 [SQUAMOCIN] | – | 0.24 nM | – | < 0.25 nM | 16 nM
CC[C@]1(O)C[C@@H]2CN(CCc3c([nH]c4ccccc34)[C@@](C(=O)OC)(c3cc4c(cc3OC)N(C)[C@H]3[C@@](O)(C(=O)OC)[C@H](OC(C)=O)[C@]5(CC)C=CCN6CC[C@]43[C@@H]65)C2)C1 [VINBLASTINE] | – | 1.2 nM | – | – | < 3700 nM
